Laboratory results taken from ChEMBL document CHEMBL3352265, “Potentially bioactive organotin(IV) compounds: synthesis, characterization, in vitro bioactivities and interaction with SS-DNA” (Eur J Med Chem, 2014).
Converted amounts (≈) assume the structure as drawn. The source made the active and inactive calls. The calls are words filed in the database; no cut-off is given here.

Key:
[1] = tested on: Escherichia coli; assay: Antibacterial activity against Escherichia coli ATCC 15224 at 40 mg/mL after 24 hrs by disc diffusion method; type: functional
Method in brief: (§1)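 Disc diffusion. Strains grown in nutrient broth at 37 °C for 24 h. 1% culture (about 10^6 CFU/mL) mixed into nutrient agar at 45 °C and poured. 4 mm paper discs received compound at 40 mg/mL stock in DMSO; final concentrations tested were […]. DMSO served as negative control, roxithromycin and cefixime as positive controls. Triplicate plates incubated at 37 °C for 24 h. Complete-inhibition zone diameter (mm) recorded as the mean of 3.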

[2] = tested on: Staphylococcus aureus; assay: Antibacterial activity against Staphylococcus aureus ATCC 6538 at 40 mg/mL after 24 hrs by disc diffusion method; type: functional; method in brief: as §1
[3] = tested on: Klebsiella aerogenes; assay: Antibacterial activity against Enterobacter aerogenes ATCC 13048 at 40 mg/mL after 24 hrs by disc diffusion method; type: functional; method in brief: as §1
[4] = tested on: Salmonella typhimurium; assay: Antibacterial activity against Salmonella typhimurium ATCC 14028 at 40 mg/mL after 24 hrs by disc diffusion method; type: functional, Salmonella enterica subsp. enterica serovar Typhimurium; settings: for inhibition zone (IZ): Salmonella enterica subsp. enterica serovar Typhimurium; method in brief: as §1
[5] = tested on: Bordetella bronchiseptica; assay: Antibacterial activity against Bordetella bronchiseptica ATCC 4617 at 40 mg/mL after 24 hrs by disc diffusion method; type: functional; method in brief: as §1
[6] = tested on: Bacillus spizizenii; assay: Antibacterial activity against Bacillus subtilis ATCC 6633 at 40 mg/mL after 24 hrs by disc diffusion method; type: functional; method in brief: as §1
[7] = tested on: Escherichia coli; assay: Antibacterial activity against Escherichia coli ATCC 15224 after 18 hrs by microdilution method; type: functional
Method in brief: (§2)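 Broth microdilution. Twofold dilutions in culture broth at […]. Each well inoculated with bacterial suspension (10^8 CFU/mL, about 10^5 CFU/well). Sterility control and growth control (broth plus DMSO) included. Incubated at 36 °C for 18 h, in triplicate. MIC taken as the lowest concentration inhibiting growth, given in micrograms per mL.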

[8] = tested on: Staphylococcus aureus; assay: Antibacterial activity against Staphylococcus aureus ATCC 6538 after 18 hrs by microdilution method; type: functional; method in brief: as §2
[9] = tested on: Salmonella typhimurium; assay: Antibacterial activity against Salmonella typhimurium ATCC 14028 after 18 hrs by microdilution method; type: functional, Salmonella enterica subsp. enterica serovar Typhimurium; method in brief: as §2
[10] = tested on: Bordetella bronchiseptica; assay: Antibacterial activity against Bordetella bronchiseptica ATCC 4617 after 18 hrs by microdilution method; type: functional; method in brief: as §2
[11] = tested on: Bacillus spizizenii; assay: Antibacterial activity against Bacillus subtilis ATCC 6633 after 18 hrs by microdilution method; type: functional; method in brief: as §2
[12] = tested on: Aspergillus niger; assay: Antifungal activity against Aspergillus niger FCBP 0198 at 40 mg/mL after 7 days by disc diffusion method; type: functional
Method in brief: (§3)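 Disc diffusion on SDA. Fungi cultured at 28 °C for 24 h. 4 mm discs received compound at 40 mg/mL stock in DMSO. DMSO served as negative control, terbinafine as positive control. Plates incubated at 28 °C for 7 days. Growth diameter (mm) measured and inhibition calculated against the negative control. MIC taken as the lowest concentration with no growth.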

[13] = tested on: Aspergillus fumigatus; assay: Antifungal activity against Aspergillus fumigatus FCBP 66 at 40 mg/mL after 7 days by disc diffusion method; type: functional; method in brief: as §3
[14] = tested on: Aspergillus flavus; assay: Antifungal activity against Aspergillus flavus FCBP 0064 at 40 mg/mL after 7 days by disc diffusion method; type: functional; method in brief: as §3
[15] = tested on: Mucor; assay: Antifungal activity against Mucor FCBP 0400 at 40 mg/mL after 7 days by disc diffusion method; type: functional; method in brief: as §3
[16] = tested on: Artemia salina; assay: Cytotoxicity in brine shrimp assessed as mortality after 24 hrs; type: functional
[17] = tested on: Agrobacterium tumefaciens; assay: Antitumor activity against Agrobacterium tumefaciens -induced tumor at 1000 ug/ml after 21 days by potato disc bioassay technique; type: functional
Method in brief: (§4)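 Potato disc assay with 48 h culture of A. tumefaciens At-10. Inoculum contained compound at […]. Red-skinned potatoes sterilized in 0.1% HgCl2; 8 mm × 4 mm discs placed ten per 1.5% agar plate, […] each. Incubated at 28 °C in the dark for 21 days, in triplicate. Discs stained with Lugol's and tumors counted. Percent inhibition calculated against the negative control.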

[18] = tested on: Agrobacterium tumefaciens; assay: Antitumor activity against Agrobacterium tumefaciens -induced tumor at 100 ug/ml after 21 days by potato disc bioassay technique; type: functional; method in brief: as §4
[19] = tested on: Agrobacterium tumefaciens; assay: Antitumor activity against Agrobacterium tumefaciens -induced tumor at 10 ug/ml after 21 days by potato disc bioassay technique; type: functional; method in brief: as §4
[20] = tested on: Agrobacterium tumefaciens; assay: Antitumor activity against Agrobacterium tumefaciens -induced tumor after 21 days by potato disc bioassay technique; type: functional, organism-based; settings: 504 h; method in brief: as §4
[21] = tested on: Escherichia coli; assay: Induction of Escherichia coli pBR322 DNA damage assessed as open circular form at 1000 ug/ml after 60 mins by gel electrophoresis
[22] = tested on: Escherichia coli; assay: Induction of Escherichia coli pBR322 DNA damage assessed as open circular form at 100 ug/ml after 60 mins by gel electrophoresis
[23] = tested on: Escherichia coli; assay: Induction of Escherichia coli pBR322 DNA damage assessed as open circular form at 10 ug/ml after 60 mins by gel electrophoresis
[24] = tested on: Escherichia coli; assay: Induction of Escherichia coli pBR322 DNA damage assessed as open circular form at 1 ug/ml after 60 mins by gel electrophoresis
[25] = tested on: Leishmania major; assay: Antileishmanial activity against Leishmania major kwh 23 after 72 hrs using neobar counting by microscopy; type: functional, organism-based; settings: kwh 23, 72 h
Method in brief: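 Leishmania major promastigotes grown 7 days at 24 °C in medium 199 with 10% FBS. Samples as 10,000 ppm DMSO stocks, added to reach 200 ppm in the first row and serially diluted in 96-well plates, DMSO kept <5%. DMSO negative and amphotericin B positive controls. Incubated 72 h at 24 °C. Mortality counted in a counting chamber by light microscopy. Run 3 times. IC50 is the concentration giving 50% parasite reduction.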

[26] = tested on: Klebsiella aerogenes; assay: Antibacterial activity against Enterobacter aerogenes ATCC 13048 after 18 hrs by microdilution method; type: functional, organism-based; method in brief: as §2
[27] = tested on: Aspergillus niger; assay: Antifungal activity against Aspergillus niger FCBP 0198 after 7 days by disc diffusion method; type: functional, organism-based; method in brief: as §3
[28] = tested on: Aspergillus fumigatus; assay: Antifungal activity against Aspergillus fumigatus FCBP 66 after 7 days by disc diffusion method; type: functional, organism-based; method in brief: as §3
[29] = tested on: Aspergillus flavus; assay: Antifungal activity against Aspergillus flavus FCBP 0064 after 7 days by disc diffusion method; type: functional, organism-based; method in brief: as §3
[30] = tested on: Mucor; assay: Antifungal activity against Mucor FCBP 0400 at 40 mg/mL by disc diffusion method; type: functional, organism-based; method in brief: as §3
[31] = Salmonella enterica subsp. enterica serovar Typhimurium

Molecule	Activity [17]	Activity [18]	Activity [19]	Activity [21]	Activity [22]	Activity [23]	Activity [24]	IC50 [25]	inhibition zone (IZ) [1]	inhibition zone (IZ) [2]	inhibition zone (IZ) [3]	inhibition zone (IZ) [4]	inhibition zone (IZ) [5]	inhibition zone (IZ) [6]	MIC [7]	MIC [8]	MIC [26]	MIC [9, 31]	MIC [10]	MIC [11]	other results
COc1ccccc1NC(=O)CCC(=O)O	62.64%	31.14%	5.63%	inactive	inactive	inactive	inactive	0.00342 µg/mL (≈ 0.0153 µM)													zone of inhibition at 40000 µg/mL ([1]; ATCC 15224, 24 h, read-out: DIZ): 16 mm; zone of inhibition at 40000 µg/mL ([2]; ATCC 6538, 24 h, read-out: DIZ): 11 mm; zone of inhibition at 40000 µg/mL ([3]; ATCC 13048, 24 h, read-out: DIZ): 0 mm; zone of inhibition at 40000 µg/mL ([4]; Salmonella enterica, ATCC 14028, 24 h, read-out: DIZ): 8 mm; zone of inhibition at 40000 µg/mL ([5]; ATCC 4617, 24 h, read-out: DIZ): 9 mm; zone of inhibition at 40000 µg/mL ([6]; ATCC 6633, 24 h, read-out: DIZ): 10 mm; MIC ([7]; ATCC 15224, 18 h): 100 µg/mL (≈ 448 µM); MIC ([8]; ATCC 6538, 18 h): 100 µg/mL (≈ 448 µM); MIC ([9]; Salmonella enterica, ATCC 14028, 18 h): 200 µg/mL (≈ 896 µM); MIC ([10]; ATCC 4617, 18 h): 200 µg/mL (≈ 896 µM); MIC ([11]; ATCC 6633, 18 h): 200 µg/mL (≈ 896 µM); zone of inhibition at 40000 µg/mL ([12]; FCBP 0198, 168 h, read-out: DIZ): 0 mm; zone of inhibition at 40000 µg/mL ([13]; FCBP 66, 168 h, read-out: DIZ): 0 mm; zone of inhibition at 40000 µg/mL ([14]; FCBP 0064, 168 h, read-out: DIZ): 0 mm; zone of inhibition at 40000 µg/mL ([15]; FCBP 0400, 168 h, read-out: DIZ): 0 mm; LC50 ([16]; read-out: LD50 (the source's name)): 192 µg/mL (≈ 861 µM); IC50 [20]: 410 µg/mL (≈ 1840 µM)
N-[(2-methoxyphenyl)]-4-oxo-4-[(tribenzylstannyl)oxy]butanamide	76.1%	62%	20.3%	Active	Active	Active	Active		16 mm	17 mm	13 mm	15 mm	13 mm	13 mm	50 µg/mL	100 µg/mL	150 µg/mL	200 µg/mL	100 µg/mL	200 µg/mL	inhibition zone (IZ) [12]: 15 mm; inhibition zone (IZ) [13]: 15 mm; inhibition zone (IZ) [14]: 12 mm; inhibition zone (IZ) [15]: 12 mm; MIC [27]: 150 µg/mL; MIC [28]: 150 µg/mL; MIC [29]: 200 µg/mL; MIC [30]: 200 µg/mL; LD50 [16]: 0.793 µg/mL
C[C@@H]1[C@H](O)[C@@H](C)/C=C/C=C/C=C/C=C/C=C/C=C/C=C/[C@H](O[C@@H]2O[C@H](C)[C@@H](O)[C@H](N)[C@@H]2O)C[C@@H]2O[C@](O)(C[C@@H](O)C[C@@H](O)[C@H](O)CC[C@@H](O)C[C@@H](O)CC(=O)O[C@H]1C)C[C@H](O)[C@H]2C(=O)O [AMPHOTERICIN B]								0.56 µg/mL (≈ 0.606 µM)													
N-[(2-methoxyphenyl)]-4-oxo-4-[(tributylstannyl)oxy]butanamide	87.8%	72.4%	52.3%	inactive	inactive	inactive	inactive		0 mm	12 mm	18 mm	0 mm	12 mm	19 mm	150 µg/mL	150 µg/mL	100 µg/mL	100 µg/mL	100 µg/mL	50 µg/mL	inhibition zone (IZ) [12]: 40 mm; inhibition zone (IZ) [13]: 32 mm; inhibition zone (IZ) [14]: 32 mm; inhibition zone (IZ) [15]: 20 mm; MIC [27]: 1.56 µg/mL; MIC [28]: 3.12 µg/mL; MIC [29]: 3.12 µg/mL; MIC [30]: 3.12 µg/mL; LD50 [16]: 0.433 µg/mL
